Converted amounts (≈) assume the structure as drawn. The source made the active and inactive calls. The rule behind the calls is not given here.
Key:
[1] = test system: Meloidogyne incognita; experiment: Nematicidal activity against second juvenile stage (J2) of Meloidogyne incognita (root-knot nematode) assessed as mortality incubated in the dark at 28 degC after 3 days by light microscopy (benficial crop Tomato); type: functional; conditions: 72 h
Summary of the method: (§1)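 M. incognita eggs taken from infected tomato roots with hypochlorite and J2s hatched in Baermann funnels at 28 °C. J2s from the first 3 days kept in 0.01% Tween 20 water and used within 24 h. About 100 J2s per well; stock added 1:100 in DMSO or MeOH (≤1%). Plates kept shaking in the dark at 28 °C, scored by microscope at 1, 2 and 3 days. Mortality Abbott-corrected. Two runs, three replicates each.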

[2] = test system: Meloidogyne incognita; experiment: Nematicidal activity against second juvenile stage (J2) of Meloidogyne incognita (root-knot nematode) assessed as mortality incubated in the dark at 28 degC after 2 days by light microscopy (benficial crop Tomato); type: functional; conditions: 48 h; summary of the method: as §1
[3] = test system: Caenorhabditis elegans; experiment: Nematicidal activity against Caenorhabditis elegans assessed as mortality; type: functional
[4] = test system: Bursaphelenchus xylophilus; experiment: Nematicidal activity against second juvenile stage (J2) of Bursaphelenchus xylophilus assessed as mortality at >0.33 ug/ml after 2 days by microtiter plate assay method (Beneficial crop Pine); type: functional
Summary of the method: (§2)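 Pine wood nematodes reared on B. cinerea mycelia on PDA for 7 days at 28 °C. J2s collected in 0.01% Triton X-100 water and tested in microtiter plates. Compounds in DMSO or MeOH, solvent ≤1%; solvent-only controls. Concentrations 0.004–1 μg/mL. Mortality Abbott-corrected; LC50 by probit. Two runs, three replicates each.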

[5] = test system: Bursaphelenchus xylophilus; experiment: Nematicidal activity against second juvenile stage (J2) of Bursaphelenchus xylophilus assessed as mortality after 2 days by microtiter plate assay method (Beneficial crop Pine); type: functional; conditions: 48 h; summary of the method: as §2
[6] = test system: Meloidogyne incognita; experiment: Nematicidal activity against second juvenile stage (J2) of Meloidogyne incognita (root-knot nematode) assessed as mortality incubated in the dark at 28 degC after 1 day by light microscopy (benficial crop Tomato); type: functional; conditions: 24 h; summary of the method: as §1
[7] = test system: Rhizoctonia solani; experiment: In vivo antifungal activity against Rhizoctonia solani infected rice seedlings assessed as control of rice sheath blight disease development at 125 ug/ml treated 1 day before spore inoculation measured 3-7 days after inoculation; type: functional
Summary of the method: (§3)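 Potted seedlings sprayed to runoff with material dissolved in MeOH and diluted in 0.025% Tween 20 (5% MeOH); controls got the Tween/MeOH solution alone. Inoculated with spores or mycelial suspension 1 day later. Infected leaf or sheath area rated 3–7 days after inoculation; % control = 100(A−B)/A. Randomized complete block design, three replicates, run in duplicate; Tukey HSD.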

[8] = test system: Botrytis cinerea; experiment: In vivo antifungal activity against Botryotinia fuckeliana infected in tomato seedlings assessed as control of tomato gray mold disease development at 250 ug/ml treated 1 day before spore inoculation measured 3-7 days after inoculation; type: functional; summary of the method: as §3
[9] = test system: Botrytis cinerea; experiment: In vivo antifungal activity against Botryotinia fuckeliana infected in tomato seedlings assessed as control of tomato gray mold disease development at 500 ug/ml treated 1 day before spore inoculation measured 3-7 days after inoculation; type: functional; summary of the method: as §3
[10] = test system: Rhizoctonia solani; experiment: In vivo antifungal activity against Rhizoctonia solani infected rice seedlings assessed as control of rice sheath blight disease development at 250 ug/ml treated 1 day before spore inoculation measured 3-7 days after inoculation; type: functional; summary of the method: as §3
[11] = test system: Rhizoctonia solani; experiment: In vivo antifungal activity against Rhizoctonia solani infected rice seedlings assessed as control of rice sheath blight disease development at 500 ug/ml treated 1 day before spore inoculation measured 3-7 days after inoculation; type: functional; summary of the method: as §3
[12] = test system: Pyricularia oryzae; experiment: In vivo antifungal activity against Magnaporthe oryzae infected rice seedlings assessed as control of rice blast disease development at 125 ug/ml treated 1 day before spore inoculation measured 3-7 days after inoculation; type: functional; summary of the method: as §3
[13] = test system: Pyricularia oryzae; experiment: In vivo antifungal activity against Magnaporthe oryzae infected rice seedlings assessed as control of rice blast disease development at 250 ug/ml treated 1 day before spore inoculation measured 3-7 days after inoculation; type: functional; summary of the method: as §3
[14] = test system: Pyricularia oryzae; experiment: In vivo antifungal activity against Magnaporthe oryzae infected rice seedlings assessed as control of rice blast disease development at 500 ug/ml treated 1 day before spore inoculation measured 3-7 days after inoculation; type: functional; summary of the method: as §3
[15] = test system: Puccinia recondita; experiment: In vivo antifungal activity against Puccinia recondita infected wheat seedlings assessed as reduction in wheat leaf rust disease symptoms development at 125 ug/ml treated 1 day before spore inoculation measured 7 days after inoculation; type: functional; parameters: scale not given: the % may be the effect or the level left; summary of the method: as §3
[16] = test system: Puccinia recondita; experiment: In vivo antifungal activity against Puccinia recondita infected wheat seedlings assessed as reduction in wheat leaf rust disease symptoms development at 250 ug/ml treated 1 day before spore inoculation measured 7 days after inoculation; type: functional; parameters: scale not given: the % may be the effect or the level left; summary of the method: as §3
[17] = test system: Puccinia recondita; experiment: In vivo antifungal activity against Puccinia recondita infected wheat seedlings assessed as reduction in wheat leaf rust disease symptoms development at 500 ug/ml treated 1 day before spore inoculation measured 7 days after inoculation; type: functional; parameters: scale not given: the % may be the effect or the level left; summary of the method: as §3
[18] = test system: Phytophthora infestans; experiment: In vivo antifungal activity against Phytophthora infestans zoospores infected tomato seedlings assessed as control of tomato late blight disease development treated 1 day before spore inoculation measured 3 days after inoculation; type: functional, organism-based; summary of the method: as §3
[19] = test system: Phytophthora infestans; experiment: Antifungal activity against Phytophthora infestans assessed as inhibition of radial mycelial growth at 11.11 to 900 ug/ml incubated at 20 degC for 5 to 7 days by poison plate assay; type: functional
Summary of the method: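 Poison-plate assay: material in MeOH added 1:100 to V8-agar at 50 °C, 2 mL per well of six-well plates, centre-inoculated with a 5 mm plug from the colony margin. Incubated at 20 °C until control growth reached the edge. Controls were 1% MeOH. Read as % inhibition of radial growth. Two runs, four replicates each. IC50 by probit.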

[20] = test system: Phytophthora infestans; experiment: Antifungal activity against Phytophthora infestans assessed as inhibition of zoospore germination incubated in the dark at 20 degC for 24 hr by light microscopy; type: functional, organism-based
Summary of the method: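 Zoospores released by chilling sporangia 1 h at 4 °C, then filtered to remove sporangia. Test solution in MeOH mixed 1:100 with the suspension (1% MeOH control), loaded onto hole-slide glasses and kept humid at 20 °C for 24 h in the dark. Germinated cells counted per hole by light microscope. Experiment repeated, mean ± SD.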

[21] = test system: Phytophthora infestans; experiment: Antifungal activity against Phytophthora infestans assessed as inhibition of sporangium germination incubated at 20 degC for 24 hr by light microscopy; type: functional, organism-based
Summary of the method: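 Sporangium germination: compounds serially diluted in MeOH (12500 to 391 μg/mL as stock series), sporangia incubated 24 h at 20 °C. About 100 sporangia per replicate scored for germination by light microscope. Experiment repeated, mean ± SD. IC50 by probit.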

[22] = test system: Meloidogyne incognita; experiment: Nematicidal activity against second juvenile stage (J2) of Meloidogyne incognita (root-knot nematode) assessed as mortality at 11 ug/ml incubated in the dark at 28 degC within 2 hr by light microscopy (benficial crop Tomato); type: functional
[23] = test system: Colletotrichum coccodes; experiment: In vivo antifungal activity against Colletotrichum coccodes infected red pepper seedlings assessed as control of red pepper anthracnose development at 250 ug/ml treated 1 day before spore inoculation measured 3-7 days after inoculation; type: functional; summary of the method: as §3
[24] = test system: Colletotrichum coccodes; experiment: In vivo antifungal activity against Colletotrichum coccodes infected red pepper seedlings assessed as control of red pepper anthracnose development at 500 ug/ml treated 1 day before spore inoculation measured 3-7 days after inoculation; type: functional; summary of the method: as §3
[25] = test system: Blumeria hordei; experiment: In vivo antifungal activity against Blumeria graminis f. sp. hordei infected barley seedlings assessed as control of barley powdery mildew disease development at 125 ug/ml treated 1 day before spore inoculation measured 3-7 days after inoculation; type: functional; summary of the method: as §3
[26] = test system: Blumeria hordei; experiment: In vivo antifungal activity against Blumeria graminis f. sp. hordei infected barley seedlings assessed as control of barley powdery mildew disease development at 250 ug/ml treated 1 day before spore inoculation measured 3-7 days after inoculation; type: functional; summary of the method: as §3
[27] = test system: Blumeria hordei; experiment: In vivo antifungal activity against Blumeria graminis f. sp. hordei infected barley seedlings assessed as control of barley powdery mildew disease development at 500 ug/ml treated 1 day before spore inoculation measured 3-7 days after inoculation; type: functional; summary of the method: as §3
[28] = test system: Botrytis cinerea; experiment: In vivo antifungal activity against Botryotinia fuckeliana infected in tomato seedlings assessed as control of tomato gray mold disease development at 125 ug/ml treated 1 day before spore inoculation measured 3-7 days after inoculation; type: functional; summary of the method: as §3
[29] = test system: Phytophthora infestans; experiment: In vivo antifungal activity against Phytophthora infestans zoospores infected tomato seedlings assessed as control of tomato late blight disease development at 2 ug/ml treated 1 day before spore inoculation measured 3 days after inoculation; type: functional; summary of the method: as §3
[30] = test system: Phytophthora infestans; experiment: In vivo antifungal activity against Phytophthora infestans zoospores infected tomato seedlings assessed as control of tomato late blight disease development at 10 ug/ml treated 1 day before spore inoculation measured 3 days after inoculation; type: functional; summary of the method: as §3
[31] = test system: Puccinia recondita; experiment: In vivo antifungal activity against Puccinia recondita infected wheat seedlings assessed as reduction in wheat leaf rust disease symptoms development at 50 to 300 ug/ml treated 1 day before spore inoculation measured 7 days after inoculation; type: functional, organism-based; summary of the method: as §3
[32] = test system: Phytophthora infestans; experiment: In vivo antifungal activity against Phytophthora infestans zoospores infected tomato seedlings assessed as control of tomato late blight disease development at 3.9 ug/ml treated 1 day before spore inoculation measured 3 days after inoculation; type: functional; summary of the method: as §3
[33] = test system: Colletotrichum coccodes; experiment: In vivo antifungal activity against Colletotrichum coccodes infected red pepper seedlings assessed as control of red pepper anthracnose development at 125 ug/ml treated 1 day before spore inoculation measured 3-7 days after inoculation; type: functional; summary of the method: as §3

CCCCCCCCCC[C@@H](O)[C@H]1CC[C@H]([C@H]2CC[C@H]([C@H](O)CCCCCCCCCC[C@@H](O)CC3=C[C@H](C)OC3=O)O2)O1 [REL-SQUAMOCIN-H]
LC50 [1]: 24.3 mg/L (≈ 39 µM)
LC50 [2]: 71.2 mg/L (≈ 114 µM)
LD100 [3]: 0.1 ppm
mortality [4]: 100%
LC50 [5]: 0.012 mg/L
LC50 [6]: > 100 mg/L

CCCCCCCCCC[C@H](O)[C@H]1CC[C@H]([C@H]2CC[C@H]([C@H](O)CCCCCCCCCC[C@@H](O)CC3=C[C@H](C)OC3=O)O2)O1 (relative stereo) [REL-SQUAMOCIN-G]
LC50 [1]: 0.287 mg/L (≈ 0.461 µM)
LC50 [2]: 0.339 mg/L (≈ 0.544 µM)
Activity [7]: 11.8%
Activity [8]: 20%
Activity [9]: 0%
Activity [10]: 0%
Activity [11]: 0%
Activity [12]: 12.5%
Activity [13]: 18.8%
Activity [14]: 18.8%
Activity [15]: 0%
Activity [16]: 0%
Activity [17]: 0%
Activity [18]: Dose-dependent effect
growth inhibition (GI) [19]: 31%
IC50 [20]: 1.92 mg/L (≈ 3.08 µM)
inhibition [20]: Dose-dependent effect
IC50 [21]: 1.43 mg/L (≈ 2.3 µM)
inhibition [21]: Dose-dependent effect
mortality [4]: 100%
LC50 [5]: 0.008 mg/L
mortality at 11 µg/mL [22]: 100%
LC50 [6]: 0.864 mg/L (≈ 1.39 µM)
Activity [23]: 0%
Activity [24]: 0%
Activity [25]: 0%
Activity [26]: 25%
Activity [27]: 0%
Activity [28]: 20%

COc1ccc(C(=CC(=O)N2CCOCC2)c2ccc(Cl)cc2)cc1OC [DIMETHOMORPH]
Activity [29]: 85%
Activity [30]: 100%

CCCCCC[C@H](O)CCC[C@H](O)[C@H]1CC[C@H]([C@H](O)CC[C@H](O)[C@@H]2CC[C@@H](CCCCCCCCCC3=C[C@H](C)OC3=O)O2)O1 (relative stereo) [SQUAMOSTATIN A]
Activity [7]: 0%
Activity [8]: 10%
Activity [9]: 10%
Activity [10]: 11.8%
Activity [11]: 11.8%
Activity [12]: 50%
Activity [13]: 31.3%
Activity [14]: 37.5%
Activity [31]: Active
Activity [32]: >70%
Activity [18]: Dose-dependent effect
growth inhibition (GI) [19]: 31%
IC50 [20]: 1.89 mg/L (≈ 2.96 µM)
inhibition [20]: Dose-dependent effect
IC50 [21]: 2.09 mg/L (≈ 3.27 µM)
inhibition [21]: Dose-dependent effect
mortality [4]: 100%
LC50 [5]: 0.048 mg/L
Activity [33]: 20%
Activity [23]: 40%
Activity [24]: 0%
Activity [25]: 0%
Activity [26]: 0%
Activity [27]: 0%
Activity [28]: 10%

— ChEMBL document CHEMBL3044956, “Nematicidal and antifungal activities of annonaceous acetogenins from Annona squamosa against various plant pathogens” (J Agric Food Chem, 2011)
